EPA's CvTdb concentration-time database

Tests used:
[1] = system: rat; experiment: concentration in blood after dosing
[2] = system: Rat; experiment: concentration in urine after dosing; details: dosed: dibromoacetic acid, 40 mg/kg, oral, Male, F344
[3] = system: Rat; experiment: concentration in urine after dosing; details: dosed: dibromoacetic acid, 100 mg/kg, oral, Male, F344
[4] = system: Rat; experiment: concentration in urine after dosing; details: dosed: dibromoacetic acid, 40 mg/kg, oral, Male, F344; remark: listed apart in the source
[5] = system: Rat; experiment: concentration in urine after dosing; details: dosed: dibromoacetic acid, 100 mg/kg, oral, Male, F344; remark: listed apart in the source
[6] = system: Rat; experiment: concentration in urine after dosing; details: dosed: dibromoacetic acid, oral, Male, F344
[7] = system: rat; experiment: amount in urine after dosing (umol); details: dosed: tert-amyl methyl ether, 38.4 ppm, inhalation, duration: 4 hr, F344 (Harlan Winkelmann)
[8] = system: human; experiment: concentration in blood after dosing; negative times count back from the end of exposure; details: dosed: ethylbenzene, 33 ppm, inhalation, duration: 7 hr
Outline: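 Points were largely digitised from plot screenshots with WebPlotDigitizer or otherwise copied from tables, and they remain in the units each source reported. They come from published in vivo toxicokinetic studies and two structured collections. Sampling and analytical methods follow each source and were often not reported.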

[9] = system: rat; experiment: concentration in blood after dosing; details: dosed: m-xylene, 5000 ppm, dermal, duration: 4 hr, male, F344
[10] = system: rat; experiment: concentration in blood after dosing; details: dosed: m-xylene, 5000 ppm, dermal, duration: 4 hr, male, F344; remark: listed apart in the source
[11] = system: rat; experiment: concentration in blood after dosing; details: dosed: m-xylene, 5000 ppm, dermal, duration: 4 hr, male, F344; remark: listed apart in the source
[12] = system: rat; experiment: concentration in blood after dosing; details: dosed: m-xylene, 5000 ppm, dermal, duration: 4 hr, male, F344; remark: listed apart in the source
[13] = system: rat; experiment: concentration in blood after dosing; details: dosed: m-xylene, 5000 ppm, dermal, duration: 4 hr, male, F344; remark: listed apart in the source

C=CC#N [acrylonitrile]
[1], dosed: acrylonitrile, inhalation, duration: 3 hr, male, Sprague-Dawley
Details	concentration in blood [ng/mL]
0.103 h, 186 ppm	329
0.1717 h, 291 ppm	588
0.1772 h, 186 ppm	250
0.1774 h, 254 ppm	263
0.2565 h, 291 ppm	287
0.2613 h, 254 ppm	235
0.2676 h, 186 ppm	115
90 s, 254 ppm	1640
94 s, 291 ppm	1960
110 s, 186 ppm	911
337 s, 291 ppm	926
345 s, 254 ppm	473

[1], dosed: acrylonitrile, iv, male, Fisher 344 CDF(F344)/CrlBR
Details	concentration in blood [ng/mL]
0.1675 h, 84 mg/kg	28200
0.1682 h, 3.4 mg/kg	740
0.1683 h, 55 mg/kg	27200
0.1717 h, 47 mg/kg	13400
0.2068 h, 55 mg/kg	21000
0.208 h, 3.4 mg/kg	430
0.2102 h, 47 mg/kg	11800
0.2128 h, 84 mg/kg	27300
0.2495 h, 3.4 mg/kg	259
0.2506 h, 55 mg/kg	17400
0.2512 h, 84 mg/kg	22400
0.2575 h, 47 mg/kg	10900
0.5008 h, 55 mg/kg	6770
0.5014 h, 3.4 mg/kg	140
0.5026 h, 47 mg/kg	3040
0.5056 h, 84 mg/kg	11300
0.6636 h, 55 mg/kg	3100
0.6706 h, 47 mg/kg	1600
0.6711 h, 84 mg/kg	6700
0.9964 h, 55 mg/kg	393
1.005 h, 47 mg/kg	287
1.006 h, 84 mg/kg	1590
1.248 h, 55 mg/kg	396
1.25 h, 47 mg/kg	244
1.25 h, 84 mg/kg	532
182 s, 3.4 mg/kg	4950
183 s, 55 mg/kg	71400
188 s, 84 mg/kg	156000
196 s, 47 mg/kg	52800
303 s, 55 mg/kg	47200
306 s, 3.4 mg/kg	3110
307 s, 84 mg/kg	88300
309 s, 47 mg/kg	38100

O=C(O)C(=O)O [Oxalic acid]
concentration in urine [ng/mL]
Details	0 h	2 h	4 h	8 h	24 h	48 h
[2]	63800	26200	–	–	88700	130000
[3]	53400	–	133000	–	68000	72600
[4]	63000	–	–	71100	99300	133000
[5]	63600	78100	108000	98200	103000	224000

concentration in urine [ng/mL], [6]
Details	0 h	4 h	8 h	24 h	48 h
40 mg/kg	74600	52700	63500	89100	116000
100 mg/kg	64800	105000	–	108000	154000

O=C[O-] [formate]
[1], dosed: methanol, 100 mg/kg, iv, male, CDF(F344)/CrlBR
Details	concentration in blood [ng/mL]
0.1321 h	3240
0.4419 h	3230
0.9757 h	3130
1.457 h	3580
1.923 h	2560
2.94 h	2070
4.456 h	1030
5.99 h	73.9
7.984 h	1330
119 s	740

CC(C)(O)CC(=O)O [3-hydroxy-3-methyl butyrate]
[7]
Details	amount in urine
6.001 h	0.652
12.07 h	0.695
18.1 h	0.787
24.1 h	0.425
30 h	0.178
36.09 h	0.517
42.12 h	0.736
48.11 h	0.23

CCc1ccccc1 [ethylbenzene]
[1], dosed: ethylbenzene, 50 ppm, inhalation, duration: 4 hr
Details	concentration in blood [ng/mL]
0.4948 h	531
0.9897 h	315
1.498 h	193
1.993 h	146
272 s	821

[8]
Details	concentration in blood [ng/mL]
0.4921 h	254
0.9902 h	197

[8], during exposure
Details	concentration in blood [ng/mL]
-1.491 h	518
-0.514 h	497

Cc1cccc(C)c1 [m-xylene]
concentration in blood [ng/mL]
Details	[9]	[10]	[11]	[12]	[13]
0.5 h	2860	154	3960	5380	6020
1 h	2950	5860	3790	9470	7020
2 h	8160	3840	25600	12100	3450
3 h	8020	3760	5950	15900	9500
4 h	9030	5030	9940	16700	11400

[1], dosed: m-xylene, 5000 ppm, dermal, duration: 4 hr, male, F344
Details	concentration in blood [ng/mL]
0.5 h	154
1 h	4110
2 h	4350
3 h	8850
4 h	10500
